From PubChem BioAssay
Rows were chosen to be rich in hits. Some 0.3% of all compounds tested hit in one or more screens of this group.
Ab BasE inh – inhibitors of Acinetobacter baumannii siderophore enzyme BasE; purified BasE, fluorescence polarization binding displacement; inhibition, % (no concentration beside the values); hit rate 0.1% among 84,000; AID 485350; in the data active = inhibition above about 25%, passing the limit was not always enough
LANA-nucl inh – LANA-nucleosome interaction inhibition; FITC-LANA1-23 / chicken nucleosome fluorescence polarization; stronger effect = lower value; z-score (no concentration beside the values); hit rate 0.3% among 51,000; AID 720717;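 active = both repeat wells score below -2 in polarization z-score versus plate sample wells, excluding overly bright wells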
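Assay system: FITC-LANA peptide and chicken nucleosomes; input: 240 nM purified chicken nucleosomes (480 nM peptide binding sites), final; also added: 50 nM FITC-LANA1-23 probe; medium: TEN-BT buffer, pH 7.5; doses: pin-transferred compound, 100 nL; times: 10–45 min, room temperature; technique: fluorescence polarization; replication: duplicates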
Numbers stand for hits; i = inactive; nt = no result shown; ! = not confirmed by another sample.

SMILES | Ab BasE inh | LANA-nucl inh
COc1cccc(C(=O)N2CCN(c3ccccc3)CC2)c1 | i | nt
COC(=O)C1=CNC=C(C(=O)OC)C1c1ccccc1C | 29 | i
CC(C)(C)OC(=O)N1CC=C2C(C1)C(c1cccc(F)c1)C(C#N)=C(N)C2(C#N)C#N (stereo unspecified) | i | i
Cc1cc(C)c(N=C(NC#N)Nc2c(C)cc(C)cc2C)c(C)c1 | i | nt
NC(c1ccccc1)c1ccccc1 | i | nt
CC[C@@]1(O)C(=O)OCc2c1cc1n(c2=O)Cc2cc3c(CN(C)C)c(O)ccc3nc2-1 | i | -9!
C=CCn1c(=O)[nH]c2nc3cc(NC(=O)CC)ccc3nc2c1=O | i | i
O=c1[nH]c(=O)c2nc3cc(C(F)(F)F)ccc3nc2[nH]1 | i | -2.9
